Data: ChEMBL document CHEMBL4513216, “Probing the Open Global Health Chemical Diversity Library for Multistage-Active Starting Points for Next-Generation Antimalarials” (ACS Infect Dis, 2020)

Experiment: Toxicity liver stage against HepG2, at 10uM
Type: cell-based
Design: test concentration 10 uM, cell line HepG2-A16-CD81EGFP
Conditions: human, HepG2-A16-CD81EGFP cells; read-out: INHIBITION
Method in brief: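 Uninfected HepG2-A16-CD81EGFP cells, 3 × 10^3 per well, 1536-well, plated on prespotted compound at 10 μM final, parasite-free screening media added to match infected plates; puromycin 10 μM positive, DMSO 0.5% negative; run in parallel with 48 h PbLuc assay at 37 °C, 5% CO2; viability by CellTiter-Glo luminescence, normalized to controls.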

SMILES | cytotoxicity at 10 µM [%]
CSc1ccccc1CN1C[C@H]2C(=O)N(CC3CC3)C[C@@]2(C(=O)O)C1 | 0.666
O=C(c1ccc(N2CCCC2)nn1)N1CCc2ccccc21 | 2.6
CSCCc1nc(-c2ccc3c(c2)OCO3)n(C)n1 | 1.6
Cc1cc(C(=O)N2CCC3(CC2)C(=O)NCCN3CC(C)C)c(C)o1 | 9.61
Cc1nc(CN(C)c2nccc(C(F)(F)F)n2)cs1 | 1.15
COCC(=O)N1Cc2cnc(Cc3ccc(OC)cc3)nc2C1 | -15.8
CCc1ccc(C(=O)N(CC)Cc2ccoc2)cc1S(C)(=O)=O | -4.89
CCN(CC)S(=O)(=O)NCC1COc2ccccc2O1 (stereo not given) | 0.347
COCC(=O)N1CCN(S(=O)(=O)c2ccccc2)[C@H]2CS(=O)(=O)C[C@H]21 | 4.84
COc1cccc(C2CCCN2C(=O)CC2=CSC3=NCCCN23)c1 (stereo not given) | -0.277
CCOC(=O)C1CN(S(C)(=O)=O)Cc2ncn(CC)c21 (stereo not given) | 6.74
CCCN1CCC(NC(=O)c2csc(C)c2-c2ccc(C)cc2)CC1 | -4.14
CC[C@@H](c1ccccc1)n1c(C2CC2)n[nH]c1=O | -8.67
CSc1[nH]nc(NC(=O)c2ccncc2)c1C#N | 10.6
CCN(CC(=O)NC(C)C)S(=O)(=O)N1CCC(C)C1 (stereo not given) | -3.26
O=C(c1cc(C2CC2)on1)N1CC[C@]2(C[C@H](Oc3cccnc3)CO2)C1 | -9.63
CC(C)c1cc(C(=O)N2CCN(Cc3ccc(C#N)cc3)CC2)n[nH]1 | 26.3
COCC(=O)NC(Cc1cc(N(C)C)nc(C2CC2)n1)c1ccccc1 (stereo not given) | 3.03
COc1ccc(CN2CCCC(n3cccn3)C2)c(Cl)c1OC (stereo not given) | 4.48
CC(C(=O)NCc1ccc(N2CCCC2)nc1)S(C)(=O)=O (stereo not given) | -13.4
Cc1ccc(C(=O)N2CCc3ncccc3C2)cc1N1CCNC1=O | -4.33
CCC[C@@H]1CN(Cc2nnc(-c3cccc(F)c3)o2)C[C@H]1NC(C)=O | 0.833
COc1ccc2c(c1)C(=O)NC1(CC2)CCN(Cc2ccccn2)C1 (stereo not given) | 4.51
COCCN(Cc1ccoc1)C(=O)c1ccccc1OC | 6.28
c1cncc(C2COC3(CCN(Cc4cccs4)CC3)C2)c1 (stereo not given) | -0.697
CC(C)C(=O)Nc1cc(C(C)(C)C)nn1-c1ccccn1 | -4.1
CC1CCN(C)c2ccccc2N1C(=O)c1ccc(=O)n(C)n1 (stereo not given) | 1.53
O=C(Cc1cccc(Cl)c1)N[C@@H]1CCNC[C@H]1O | 2.28

SMILES | cytotoxicity at 10 µM [%]
CN(C)C(=O)CCC[S+]([O-])Cc1ccc(F)c(F)c1 (stereo not given) | 12.2
CC(CN1CCCCCC1)NCc1cc(-c2ccco2)on1 (stereo not given) | 1.56
O=C(Cc1ccc2c(c1)OCCO2)N1CCCC(n2cncn2)C1 (stereo not given) | -7.85
CNC(=O)COc1ccc(CNCc2cc(F)ccc2F)cc1 | 3.53
CN(C)C(=O)[C@@H]1CCO[C@@H]2CCN(CCc3ccccc3)C[C@@H]21 | -9.55
Cc1cc(C)n(CCCn2cncc2-c2ccc3c(c2)CC(C)N3C)n1 (stereo not given) | 0.94
COCC(=O)Nc1ccc(C)cc1-c1nc(C2CC2)no1 | -3.67
CN(Cc1ccccc1C#N)C1CCN(CCc2ccccn2)CC1 | -6.55
Cc1nc2ccccc2nc1CN(C)CC1CCCN1c1cccnn1 (stereo not given) | 7.17
c1c[nH]c(CN2CCCC(Cc3ccc(NC4CCCC4)nn3)C2)n1 (stereo not given) | -3.95
Cn1ccnc1SCCNc1ccnc(C(F)(F)F)n1 | -50.4
Cc1noc(C)c1CN1CC[C@H]2OCC[C@@H](C(=O)NCC3CC3)[C@@H]2C1 | -8.55
COc1cccc(CN2CCN(CC(C)C)C(=O)C2C)c1O (stereo not given) | 2.02
CCOc1ccc(CCC(=O)N2CC[C@H]3C(=O)NCCO[C@H]3C2)cc1 | 12.1
O=C(C1CC1)N1CC[C@H](O)[C@@H]1Cc1ccccc1 | 1.93
O=C1CC(c2ccc(C(=O)O)cc2)c2ncn(-c3cccnc3)c2N1 (stereo not given) | -1.64
COCCNC(=O)C1CN(Cc2ccncc2)Cc2ccnn2C1 (stereo not given) | -83
O=C(Cc1ccccc1)N1CCN(CC(O)c2ccc(F)cc2)CC1 (stereo not given) | -13.8
Cc1cc(N2CCC(Cc3cnccn3)C2)ncn1 (stereo not given) | -3.24
O=C(C1CC1)N1CCc2c(ncnc2N2CCN3CCCC3C2)C1 (stereo not given) | -13.6
Cc1ncc(CN(C)C(=O)Nc2cccc(N3CCOC3=O)c2)s1 | 5.31
Cc1ccc2c(c1)C(=O)NCC1(CCN(C(=O)c3cnccn3)CC1)O2 | -15.8
Cc1cc(C(F)(F)F)cc(=O)n1CCn1cc(Cl)cn1 | 0.382
N#Cc1cccc(CN2C(=O)C3(CCNCC3)Nc3ccccc32)c1 | 0.529
N#Cc1ccc(CN2CCCN(C(=O)CCn3cncn3)CC2)cc1 | -12.7
Cc1noc(C(C)C)c1C(=O)NCc1cccc(N(C)C)c1 | -1.91
COCCN1CC[C@]2(CN(C(=O)c3cccs3)C[C@H]2C)C1=O | 3.47
